Data from ChEMBL document CHEMBL4382192, “Discovery of a potent dual ALK and EGFR T790M inhibitor” (Eur J Med Chem, 2017).

Assays:
CYP2C9 = CYP2C9 (Homo sapiens, UniProt P11712); experiment: Residual activity of CYP2C9 in human liver microsomes at 10 uM using tolbutamide 4-hydroxylase as substrate preincubated for 5 mins followed by NADPH addition measured after 15 mins by LC/MS/MS analysis relative to control; settings: probe tolbutamide (4-hydroxylation)
[1] = target: Uncharacterized serine/threonine-protein kinase SBK3 (Homo sapiens) (UniProt P0C264); experiment: Binding affinity to wild-type human partial length SgK110 (L22 to R329 residues) expressed in bacterial expression system assessed as residual binding level at 1 uM by Kinomescan method relative to control
[2] = target: Tyrosine-protein kinase Blk (Homo sapiens, UniProt P51451); experiment: Binding affinity to wild-type human partial length BLK (G211 to L503 residues) expressed in bacterial expression system assessed as residual binding level at 1 uM by Kinomescan method relative to control
Sequence of Tyrosine-protein kinase Blk (P51451 2-505 limits assumed): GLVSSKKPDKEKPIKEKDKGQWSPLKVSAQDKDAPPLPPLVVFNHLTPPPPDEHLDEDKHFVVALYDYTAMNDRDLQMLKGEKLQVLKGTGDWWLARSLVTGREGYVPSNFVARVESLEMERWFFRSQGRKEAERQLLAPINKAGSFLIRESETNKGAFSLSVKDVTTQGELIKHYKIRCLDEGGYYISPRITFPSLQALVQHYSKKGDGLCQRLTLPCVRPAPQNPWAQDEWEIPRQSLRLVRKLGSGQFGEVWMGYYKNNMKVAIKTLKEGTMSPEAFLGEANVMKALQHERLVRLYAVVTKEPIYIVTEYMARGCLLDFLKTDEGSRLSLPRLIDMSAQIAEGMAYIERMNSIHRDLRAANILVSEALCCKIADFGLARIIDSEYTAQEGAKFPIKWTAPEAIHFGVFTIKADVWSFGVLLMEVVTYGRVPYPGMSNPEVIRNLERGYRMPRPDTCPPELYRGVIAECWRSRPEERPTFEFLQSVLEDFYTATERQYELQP

[3] = test system: Phosphatidylinositol 4,5-bisphosphate 3-kinase catalytic subunit alpha isoform (Homo sapiens), P42336 [C420R]; experiment: Binding affinity to human partial length PIK3CA C420R mutant (R108 to N1068 residues) expressed in mammalian expression system assessed as residual binding level at 1 uM by Kinomescan method relative to control
[4] = target: Phosphatidylinositol 4-phosphate 3-kinase C2 domain-containing subunit beta (Homo sapiens) (UniProt O00750); experiment: Binding affinity to wild-type human partial length PIK3C2B (M1 to L1634 residues) expressed in mammalian expression system assessed as residual binding level at 1 uM by Kinomescan method relative to control
Sequence of Phosphatidylinositol 4-phosphate 3-kinase C2 domain-containing subunit beta (Homo sapiens) (O00750 whole entry, the tested form may be a part): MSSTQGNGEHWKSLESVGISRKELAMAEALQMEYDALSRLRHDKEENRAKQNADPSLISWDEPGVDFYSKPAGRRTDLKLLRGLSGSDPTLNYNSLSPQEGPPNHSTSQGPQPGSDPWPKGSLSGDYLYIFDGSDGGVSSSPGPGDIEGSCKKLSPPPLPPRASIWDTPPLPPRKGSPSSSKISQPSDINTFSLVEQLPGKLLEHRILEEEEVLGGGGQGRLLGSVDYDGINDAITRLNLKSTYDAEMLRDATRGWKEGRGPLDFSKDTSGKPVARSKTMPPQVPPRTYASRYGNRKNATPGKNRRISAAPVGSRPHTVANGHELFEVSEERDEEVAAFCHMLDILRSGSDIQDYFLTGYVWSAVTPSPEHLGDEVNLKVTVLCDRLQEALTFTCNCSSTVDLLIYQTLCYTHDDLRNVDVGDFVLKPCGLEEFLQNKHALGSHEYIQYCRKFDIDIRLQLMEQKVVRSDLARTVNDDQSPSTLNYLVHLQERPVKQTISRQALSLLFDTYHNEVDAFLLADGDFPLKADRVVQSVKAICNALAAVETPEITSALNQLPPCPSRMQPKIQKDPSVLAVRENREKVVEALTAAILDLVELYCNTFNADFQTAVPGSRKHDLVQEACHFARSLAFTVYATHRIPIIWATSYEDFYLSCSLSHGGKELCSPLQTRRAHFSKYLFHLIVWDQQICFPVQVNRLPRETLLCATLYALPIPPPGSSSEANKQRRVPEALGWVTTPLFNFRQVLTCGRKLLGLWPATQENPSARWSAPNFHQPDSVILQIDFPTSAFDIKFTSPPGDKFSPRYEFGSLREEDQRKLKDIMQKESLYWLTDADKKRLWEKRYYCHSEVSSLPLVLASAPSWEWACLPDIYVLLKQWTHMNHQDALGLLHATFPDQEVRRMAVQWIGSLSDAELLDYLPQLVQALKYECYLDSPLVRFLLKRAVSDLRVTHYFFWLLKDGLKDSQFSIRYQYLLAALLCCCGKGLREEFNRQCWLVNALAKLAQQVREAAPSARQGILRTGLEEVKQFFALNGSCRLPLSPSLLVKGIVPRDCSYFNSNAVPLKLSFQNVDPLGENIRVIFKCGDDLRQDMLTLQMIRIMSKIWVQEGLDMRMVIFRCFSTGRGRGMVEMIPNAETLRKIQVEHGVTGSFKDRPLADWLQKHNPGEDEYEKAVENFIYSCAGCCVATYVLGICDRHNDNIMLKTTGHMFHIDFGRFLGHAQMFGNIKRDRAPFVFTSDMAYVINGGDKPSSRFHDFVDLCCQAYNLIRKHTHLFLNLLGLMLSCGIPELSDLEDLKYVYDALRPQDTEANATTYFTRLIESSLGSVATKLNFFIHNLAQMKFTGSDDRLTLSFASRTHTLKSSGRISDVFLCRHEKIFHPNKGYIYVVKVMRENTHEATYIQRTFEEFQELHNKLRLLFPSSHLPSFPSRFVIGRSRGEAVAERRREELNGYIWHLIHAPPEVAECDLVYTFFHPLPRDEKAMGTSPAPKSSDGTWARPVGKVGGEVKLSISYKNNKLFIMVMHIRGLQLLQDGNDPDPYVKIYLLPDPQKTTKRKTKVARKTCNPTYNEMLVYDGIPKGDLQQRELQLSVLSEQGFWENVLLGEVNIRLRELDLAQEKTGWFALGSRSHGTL

[5] = test system: Tyrosine-protein kinase ABL1 (Homo sapiens), P00519 [E255K]; experiment: Binding affinity to human phosphorylated ABL1 E255K mutant (S229 to K512 residues) expressed in mammalian expression system assessed as residual binding level at 1 uM by Kinomescan method relative to control
How it was run: (§1)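 Kinome-wide selectivity panel run by the KINOMEscan method, with the test compound at a single concentration of 1 μM. Wild-type and mutant kinases were profiled in the same screen.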

[6] = target: Serine/threonine-protein kinase 3 (Homo sapiens) (UniProt Q13188); experiment: Binding affinity to wild-type human partial length MST2 (D17 to E318 residues) expressed in bacterial expression system assessed as residual binding level at 1 uM by Kinomescan method relative to control
Sequence of Serine/threonine-protein kinase 3 (Homo sapiens) (Q13188 whole entry, the tested form may be a part): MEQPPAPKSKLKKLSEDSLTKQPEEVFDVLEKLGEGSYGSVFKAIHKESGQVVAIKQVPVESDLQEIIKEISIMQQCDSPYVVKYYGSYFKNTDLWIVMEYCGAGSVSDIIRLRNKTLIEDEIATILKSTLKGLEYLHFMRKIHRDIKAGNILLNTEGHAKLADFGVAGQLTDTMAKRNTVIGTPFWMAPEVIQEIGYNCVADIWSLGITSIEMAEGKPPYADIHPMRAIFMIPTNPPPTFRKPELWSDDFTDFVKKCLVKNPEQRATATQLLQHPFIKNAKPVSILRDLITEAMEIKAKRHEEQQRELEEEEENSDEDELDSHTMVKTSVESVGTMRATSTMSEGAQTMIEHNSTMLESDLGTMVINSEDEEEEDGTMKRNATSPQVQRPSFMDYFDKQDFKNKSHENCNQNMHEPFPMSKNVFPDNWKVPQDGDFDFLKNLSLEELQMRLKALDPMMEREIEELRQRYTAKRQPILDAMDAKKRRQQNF

[7] = target: Inhibitor of nuclear factor kappa-B kinase subunit epsilon (Homo sapiens) (UniProt Q14164); experiment: Binding affinity to wild-type human full length IKK-epsilon (M1 to V716 residues) expressed in mammalian expression system assessed as residual binding level at 1 uM by Kinomescan method relative to control
How it was run: (§2)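 Single-point kinome-wide KINOMEscan binding panel, test compound at 1 μM, run by the provider's standard protocol.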

[8] = target: Cyclin-dependent kinase 7 (Homo sapiens) (UniProt P50613); experiment: Binding affinity to wild-type human full length CDK7 (M1 to L344 residues) expressed in mammalian expression system assessed as residual binding level at 1 uM by Kinomescan method relative to control
[9] = target: Ephrin type-B receptor 4 (Homo sapiens) (UniProt P54760); experiment: Binding affinity to wild-type human partial length EPHB4 (H585 to G892 residues) expressed in bacterial expression system assessed as residual binding level at 1 uM by Kinomescan method relative to control
[10] = target: Tyrosine-protein kinase JAK1 (Homo sapiens) (UniProt P23458); experiment: Binding affinity to wild-type human partial length JAK1 JH2 pseudokinase domain (R537 to D855 residues) expressed in mammalian expression system assessed as residual binding level at 1 uM by Kinomescan method relative to control
Sequence of Tyrosine-protein kinase JAK1 (Homo sapiens) (P23458 whole entry, the tested form may be a part): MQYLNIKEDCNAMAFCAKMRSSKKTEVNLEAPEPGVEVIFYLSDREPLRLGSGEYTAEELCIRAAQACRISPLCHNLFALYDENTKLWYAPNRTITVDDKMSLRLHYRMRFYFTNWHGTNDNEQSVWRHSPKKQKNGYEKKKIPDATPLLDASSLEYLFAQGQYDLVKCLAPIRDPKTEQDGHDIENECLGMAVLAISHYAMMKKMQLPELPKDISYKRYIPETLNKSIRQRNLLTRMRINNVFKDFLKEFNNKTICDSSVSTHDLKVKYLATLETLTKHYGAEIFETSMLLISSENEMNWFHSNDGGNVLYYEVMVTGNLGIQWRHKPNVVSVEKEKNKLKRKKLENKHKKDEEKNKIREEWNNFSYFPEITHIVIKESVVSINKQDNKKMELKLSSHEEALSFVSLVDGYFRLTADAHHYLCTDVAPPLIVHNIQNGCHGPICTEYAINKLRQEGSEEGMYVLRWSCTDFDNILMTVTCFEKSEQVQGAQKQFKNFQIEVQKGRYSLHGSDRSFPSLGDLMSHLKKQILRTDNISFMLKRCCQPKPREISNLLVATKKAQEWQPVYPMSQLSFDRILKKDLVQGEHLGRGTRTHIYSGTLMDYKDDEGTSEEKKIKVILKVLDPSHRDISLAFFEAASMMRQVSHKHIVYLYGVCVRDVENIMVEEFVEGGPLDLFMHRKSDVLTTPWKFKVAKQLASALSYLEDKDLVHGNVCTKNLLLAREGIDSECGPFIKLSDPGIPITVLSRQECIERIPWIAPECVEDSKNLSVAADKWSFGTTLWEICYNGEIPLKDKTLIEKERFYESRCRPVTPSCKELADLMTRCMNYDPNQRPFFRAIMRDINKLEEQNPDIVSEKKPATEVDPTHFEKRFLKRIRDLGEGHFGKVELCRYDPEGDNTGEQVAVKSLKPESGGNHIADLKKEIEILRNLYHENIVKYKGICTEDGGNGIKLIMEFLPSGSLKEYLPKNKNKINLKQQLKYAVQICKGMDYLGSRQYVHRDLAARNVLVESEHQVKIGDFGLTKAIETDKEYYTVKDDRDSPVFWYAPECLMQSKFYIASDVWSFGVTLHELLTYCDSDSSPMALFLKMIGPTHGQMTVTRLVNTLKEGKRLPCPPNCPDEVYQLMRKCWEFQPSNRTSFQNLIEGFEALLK

[11] = target: cAMP-dependent protein kinase catalytic subunit beta (Homo sapiens) (UniProt P22694); experiment: Binding affinity to wild-type human full length PKAC-beta (M1 to F351 residues) expressed in bacterial expression system assessed as residual binding level at 1 uM by Kinomescan method relative to control
How it was run: as §2

[12] = target: Serine/threonine-protein kinase 17A (Homo sapiens) (UniProt Q9UEE5); experiment: Binding affinity to wild-type human partial length DRAK1 (R32 to E363 residues) expressed in bacterial expression system assessed as residual binding level at 1 uM by Kinomescan method relative to control
[13] = Metabolic stability in dog liver microsomes assessed as parent compound remaining at 1 uM after 30 mins in presence of NADPH by LC/MS/MS analysis; type: ADME, Canis lupus familiaris, Microsome; settings: read-out: Stability
How it was run: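 Compound at 1 μM final with 0.5 mg/mL microsomal protein in 100 mM phosphate buffer pH 7.4 at 37 °C, started by adding an NADPH-regenerating system. Reactions were quenched with cold acetonitrile at 0 and 30 min and spun down. Supernatant was analysed by LC-MS/MS. The 0-min sample, quenched before NADPH addition, was set as 100%, and percent parent remaining came from peak areas.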

[14] = test system: Mycobacterium tuberculosis; experiment: Binding affinity to wild-type Mycobacterium tuberculosis partial length PKNB (M1 to G279 residues) expressed in mammalian expression system assessed as residual binding level at 1 uM by Kinomescan method relative to control
How it was run: as §1

[15] = test system: Receptor-type tyrosine-protein kinase FLT3 (Homo sapiens), P36888 [K663Q]; experiment: Binding affinity to human partial length FLT3 K663Q mutant (V592 to Y969 residues) expressed in bacterial expression system assessed as residual binding level at 1 uM by Kinomescan method relative to control
How it was run: as §1

[16] = test system: Epidermal growth factor receptor (Homo sapiens), P00533 [UNDEFINED MUTATION]; experiment: Binding affinity to human partial length EGFR E746-A750del mutant expressed in bacterial expression system assessed as residual binding level at 1 uM by Kinomescan method relative to control
Sequence of Epidermal growth factor receptor (Homo sapiens), P00533 [UNDEFINED MUTATION] (P00533 whole entry, looked up, stated change not applied): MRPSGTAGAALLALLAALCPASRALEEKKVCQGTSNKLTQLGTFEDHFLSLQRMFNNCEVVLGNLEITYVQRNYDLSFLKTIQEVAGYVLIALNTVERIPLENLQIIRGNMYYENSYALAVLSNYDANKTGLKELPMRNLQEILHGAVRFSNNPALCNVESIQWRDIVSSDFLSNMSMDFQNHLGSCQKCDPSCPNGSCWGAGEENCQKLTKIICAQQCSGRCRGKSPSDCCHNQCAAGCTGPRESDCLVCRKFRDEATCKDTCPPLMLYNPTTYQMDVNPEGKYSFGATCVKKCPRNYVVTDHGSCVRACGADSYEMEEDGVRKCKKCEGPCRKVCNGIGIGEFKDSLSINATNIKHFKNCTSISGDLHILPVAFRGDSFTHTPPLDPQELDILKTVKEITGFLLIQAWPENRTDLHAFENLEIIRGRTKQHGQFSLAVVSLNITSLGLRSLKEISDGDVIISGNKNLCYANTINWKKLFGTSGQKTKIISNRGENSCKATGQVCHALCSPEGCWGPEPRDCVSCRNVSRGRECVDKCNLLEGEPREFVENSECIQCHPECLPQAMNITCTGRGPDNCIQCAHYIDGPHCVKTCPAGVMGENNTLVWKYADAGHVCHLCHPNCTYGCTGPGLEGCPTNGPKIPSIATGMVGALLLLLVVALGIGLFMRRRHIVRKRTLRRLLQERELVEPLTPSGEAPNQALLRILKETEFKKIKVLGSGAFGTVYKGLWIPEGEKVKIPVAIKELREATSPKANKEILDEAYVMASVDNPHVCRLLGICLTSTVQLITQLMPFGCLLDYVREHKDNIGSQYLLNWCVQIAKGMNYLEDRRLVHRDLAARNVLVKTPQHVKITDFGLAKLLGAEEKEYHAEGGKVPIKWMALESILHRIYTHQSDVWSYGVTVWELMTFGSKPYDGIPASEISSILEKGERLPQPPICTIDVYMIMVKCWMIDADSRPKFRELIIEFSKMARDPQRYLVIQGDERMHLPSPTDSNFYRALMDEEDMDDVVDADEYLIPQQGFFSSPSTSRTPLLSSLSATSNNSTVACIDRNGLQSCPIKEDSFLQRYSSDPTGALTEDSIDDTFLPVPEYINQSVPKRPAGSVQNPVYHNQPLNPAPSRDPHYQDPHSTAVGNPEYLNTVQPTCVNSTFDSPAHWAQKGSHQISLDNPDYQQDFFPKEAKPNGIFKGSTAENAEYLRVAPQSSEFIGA
How it was run: as §1

[17] = target: Non-receptor tyrosine-protein kinase TYK2 (Homo sapiens) (UniProt P29597); experiment: Binding affinity to wild-type human partial length TYK2 JH1 catalytic domain (V877 to C1187 residues) expressed in mammalian expression system assessed as residual binding level at 1 uM by Kinomescan method relative to control
[18] = Clearance in mouse at 10 mg/kg, po; type: ADME, organism-based; settings: in vivo
[19] = test system: Tyrosine-protein kinase ABL1 (Homo sapiens), P00519 [M351T]; experiment: Binding affinity to human phosphorylated ABL1 M351T mutant (S229 to K512 residues) expressed in mammalian expression system assessed as residual binding level at 1 uM by Kinomescan method relative to control
How it was run: as §1

[20] = target: Microtubule-associated serine/threonine-protein kinase 1 (Homo sapiens) (UniProt Q9Y2H9); experiment: Binding affinity to wild-type human partial length MAST1 (S346 to V730 residues) expressed in mammalian expression system assessed as residual binding level at 1 uM by Kinomescan method relative to control
[21] = target: Casein kinase I isoform gamma-2 (Homo sapiens) (UniProt P78368); experiment: Binding affinity to wild-type human full length CSNK1G2 (M1 to K415 residues) expressed in bacterial expression system assessed as residual binding level at 1 uM by Kinomescan method relative to control
[22] = target: Serine/threonine-protein kinase pim-3 (Homo sapiens) (UniProt Q86V86); experiment: Binding affinity to wild-type human partial length PIM3 (G16 to A317 residues) expressed in bacterial expression system assessed as residual binding level at 1 uM by Kinomescan method relative to control

## C=CC(=O)Nc1cc(Nc2ncc(Cl)c(Nc3ccccc3S(=O)(=O)C(C)C)n2)c(OC)cc1N(C)CCN(C)C
CYP2C9
  Activity at […], 10 µM: 83%
[1]
  Activity: 23%
[2]
  Activity: 0.05%
[3]
  Activity: 87%
[4]
  Activity: 69%
[5]
  Activity: 12%
[6]
  Activity: 56%
[7]
  Activity: 21%
[8]
  Activity: 21%
[9]
  Activity: 76%
[10]
  Activity: 63%
[11]
  Activity: 99%
[12]
  Activity: 83%
[13]
  remaining at 0.5 h, 1 µM: 17%
[14]
  Activity: 50%
[15]
  Activity: 2.5%
[16]
  Activity: 12%
[17]
  Activity: 17%
[18]
  CL/F: 115 mL/min/kg
[19]
  Activity: 9.5%
[20]
  Activity: 3.2%
[21]
  Activity: 74%
[22]
  Activity: 96%
